Screening data deposited in PubChem BioAssay by several laboratories.
Compounds with a hit are over-represented: about 1.8% of the library has one in this group of screens.
CCR6 antagonist = CCR6 receptor antagonists, primary screen, cell-based, CHO-K1, luminescence, beta-arrestin, uHTS; CHO-K1 CCR6 PathHunter beta-arrestin, CCL20-stimulated; 0.49% of 340,000 active; inhibition, % at 20 µM; C-C chemokine receptor type 6 (Homo sapiens), P51684;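 active = compounds whose inhibition of the agonist-driven luminescence signal at 20 µM reaches about 50%, limit read from the data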;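 note: cells stimulated with CCL20 at 14 nM final; plate controls were DMSO with CCL20 for no effect and DMSO without agonist for full effect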
APJ ag = agonists of human apelin receptor APJ, primary screen, CHO-K1 cells, PathHunter beta-arrestin, luminescence | 0% DMSO wells, 100% apelin | activation, % at 20 µM | 0.11% of 330,000 active;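 active = activation more than six SD over the plate average, tested at 20 µM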;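 note: 0% = DMSO alone and 100% = apelin-13 at 10 nM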
Target sequence (P35414 whole entry, looked up): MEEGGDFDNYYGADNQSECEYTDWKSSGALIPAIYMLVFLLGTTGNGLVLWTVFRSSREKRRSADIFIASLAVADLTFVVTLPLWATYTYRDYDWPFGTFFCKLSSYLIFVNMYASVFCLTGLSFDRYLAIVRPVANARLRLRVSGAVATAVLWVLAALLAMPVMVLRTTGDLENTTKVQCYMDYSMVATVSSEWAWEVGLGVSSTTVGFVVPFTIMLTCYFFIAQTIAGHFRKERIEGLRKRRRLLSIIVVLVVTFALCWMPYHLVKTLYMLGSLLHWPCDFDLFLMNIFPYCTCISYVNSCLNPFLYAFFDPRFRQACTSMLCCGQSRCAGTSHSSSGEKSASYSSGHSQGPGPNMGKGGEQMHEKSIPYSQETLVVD
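Assay system: engineered CHO-K1 APJ arrestin reporter cells; Amount: 1000 CHO-K1 reporter cells seeded per well; Dosing: one dose, 20 µM compound, 1% DMSO; Times: compound stimulation 90 min at 25 °C, detection 60 min; Measured by: luminescent beta-gal fragment complementation, chemiluminescent substrate; Read-out: APJ–arrestin association signal; Controls: DMSO vs Apelin-13 10 nM.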
CXCR6 block = CXCR6 receptor inhibitors, primary screen, cell-based, beta-arrestin, luminescence, CHO-K1 PathHunter, 1536-well | C-X-C chemokine receptor type 6 (Homo sapiens), O00574 | inhibition, % at 20 µM | 0.36% of 360,000 active; in the data active = inhibition above about 34%, passing the limit was not always enough;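 note: antagonist mode with CXCL16 agonist at 10 nM final; 0% = 10 nM CXCL16 with DMSO and 100% = unstimulated wells without agonist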
EBI2 block = EBI2 receptor antagonists, beta-arrestin recruitment, primary screen, cell-based, luminescence, 7a,25-OHC stimulation, uHTS; G-protein coupled receptor 183 (Homo sapiens), P32249; 7a,25-OHC stimulated; inhibition, % at 5 µM; 0.81% of 360,000 active; AID 651636, 2012; in the data active = inhibition above about 38%;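 note: enzyme fragment complementation signal reports receptor beta-arrestin coupling in cells; 0% = agonist plus DMSO wells and 100% = wells without agonist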
APJ antagonist = antagonists of human apelin receptor APJ, primary screen, CHO-K1 cells, beta-arrestin complementation, luminescence | 0.32% of 330,000 active | inhibition, % at 20 µM | AID 2521, 2010;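 active = inhibition above about 40% at 20 µM, limit read from the data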;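 note: cells challenged with 10 nM apelin-13 agonist together with compound; plate controls were apelin-13 plus DMSO wells for no effect and DMSO wells lacking apelin-13 for full effect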
B2AR ag = beta2AR agonists driving receptor internalization, primary screen, cell-based, FAP fluorogen, flow cytometry | Beta-2 adrenergic receptor (Homo sapiens), P07550 | Am2.2-beta2AR cells | response, % (concentration not given with the values) | 0.43% of 340,000 active;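 active = response above a set limit, near 3 SD of response in nonfluorescent compounds, cut at about 42% in these data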
APJ antag confirm = APJ antagonists blocking beta-arrestin recruitment, confirmation, cell-based, luminescence, single concentration, uHTS hits. shares compounds with APJ antagonist. antagonist mode. inhibition, % at 20 µM. 66% of 950 active. AID 2766, 2010; in the data active = inhibition above about 50%
* = called active by the depositor; / = no result given.

SMILES	CCR6 antagonist	APJ ag	CXCR6 block	EBI2 block	APJ antagonist	B2AR ag	APJ antag confirm
COc1ccccc1Oc1cc(-n2nc(C)cc2C)ncn1	-3.2	-0.8	-0.4	2.9	54.3*	1.6	9.4
CCc1nc2c(OCc3ccc(Cl)cc3Cl)cccn2c1N(C)C(=O)c1ccccc1F	/	/	34.3	38.4	/	/	/
COc1ccc(CC(=O)N2CCN(S(=O)(=O)c3ccc(Cl)s3)CC2)cc1	1.5	-1.4	1.6	26.9	15.0	3.6	/
COc1ccc(NC(=S)NNc2ccc(S(=O)(=O)Nc3ccccc3C(=O)O)cc2[N+](=O)[O-])cc1	68.5*	-10.9	43.2*	20.6	55.6*	4.2	100.1*
CN(C)CCCNC(=O)c1ccc(-c2nc(-c3ccc(Cl)cc3)cs2)cc1	82.4*	0.3	13.7	21.7	51.6*	24.0	94.4*
Cc1ccc(C2=NN3C(C(=O)c4ccccc4)Oc4ccccc4C3C2)cc1 (configuration not stated)	13.2	3.1	20.4	17.5	45.6*	5.7	45.6
COc1cccc2cc(C(C)N(CCCN3CCOCC3)C(=S)Nc3cccc(C)c3)oc12 (configuration not stated)	9.4	-3.0	6.7	3.2	76.7*	5.7	-6.0
CCN(CC)c1nc(C)c(C(=S)Nc2cc([N+](=O)[O-])ccc2Cl)s1	57.0*	-10.8	42.2*	15.7	40.1*	-31.6	100.1*
NNC(=O)COc1ccc(C(F)(F)F)cc1	-17.6	0.0	-15.0	-3.0	0.0	2.0	/
COC(=O)/C=C1\SC(=NC(=O)c2ccc(C)cc2)NC1=O	12.7	-2.8	-5.3	1.2	7.2	1.0	/
COc1ccc(S(=O)(=O)N2CCN(C(=O)COc3ccccc3)CC2)cc1	29.4	-2.6	-14.3	35.7	10.8	-1.0	/
C=CCN(CC=C)Cc1c(O)ccc2c1oc(=O)c1ccccc12	12.9	-10.7	36.6	11.2	46.7*	-7.1	78.0*
CC(=O)N1CCN(C(=O)c2cc3ccccc3o2)CC1	4.6	-0.3	-12.8	6.3	-4.1	11.2	/
COc1cccc(N2CC(C)Cn3c2nc2c3c(=O)n(CCN3CCOCC3)c(=O)n2C)c1 (configuration not stated)	-10.7	-6.3	18.2	4.4	41.8*	-16.5	62.0*
COc1cccc(C(c2nnnn2C2CCCCC2)N2CCN(C/C=C/c3ccccc3)CC2)c1OC (configuration not stated)	/	/	14.3	12.4	/	/	/
COc1cccc(C(C)(O)c2nc(-c3ccc(N(C)C)cc3)cs2)c1 (configuration not stated)	/	/	4.0	-2.8	/	/	/
CNC[C@H](CC1CCCCC1)NC[C@H](Cc1ccccc1)NCCC12CC3CC(CC(C3)C1)C2	/	-3.1	35.9	6.6	44.5*	51.6*	39.1
CCc1ccc(CNC(=O)C2CCC(=O)N(CCc3ccc(Cl)cc3)C2)nc1 (configuration not stated)	-4.6	0.7	2.4	19.1	-11.4	-3.1	/
O=C(N/N=C\c1ccc([N+](=O)[O-])o1)c1cncc(Br)c1	18.2	2.9	-10.6	7.0	41.7*	18.1	21.7
C=C1C(=O)O[C@@H]2C[C@@H](C)[C@@H]3C=CC(=O)[C@@]3(C)[C@@H](OC(C)=O)[C@H]12	49.6	-10.4	/	/	46.2*	/	77.0*
CC1(c2nnnn2-c2ccc3c(c2)OCCO3)CCC(=O)N1CCc1ccccc1F (configuration not stated)	/	/	-8.7	2.3	/	/	/
COc1cc(/C=C/C(=O)OCC(=O)NCC(=O)Nc2cccc(C)c2C)ccc1OC(F)F	-1.4	-3.4	0.7	1.4	18.3	-2.2	/
O=[N+]([O-])c1cccc(/C=N/Nc2nc(NCc3ccccc3)nc(N3CCOCC3)n2)c1O	107.0*	-9.6	95.1*	75.8*	75.8*	15.4	124.2*
Cc1ccc(C(=O)CNc2ccccc2C)cc1	86.3*	-15.1	58.5*	0.4	76.4*	3.1	119.9*
CC(/C=N/n1c(C2CCCCC2)n[nH]c1=S)=C\c1ccccc1	33.3	-5.3	11.9	1.7	46.7*	-5.0	78.4*
SMILES	CCR6 antagonist	APJ ag	CXCR6 block	EBI2 block	APJ antagonist	B2AR ag	APJ antag confirm
COc1ccc(S(=O)(=O)N2CCN(CC(O)COc3ccc(C#N)cc3)CC2)cc1OC (configuration not stated)	-6.2	-3.4	-9.8	13.4	3.9	2.7	/
COc1ccccc1NC(=O)CCC(=O)OCc1cccc([N+](=O)[O-])c1	2.9	0.9	0.0	-0.6	12.7	3.4	/
O=C1N/C(=N\S(=O)(=O)Cc2ccccc2)S/C1=C/c1cc([N+](=O)[O-])ccc1O	31.0	-4.5	13.0	10.2	41.4*	-13.5	55.1*
COc1ccc(C)cc1NC(=O)COC(=O)C1CC1	5.0	6.7	-1.6	-0.6	40.9*	-1.2	12.6
COc1ccccc1NC(=O)CCC(=O)OCC(=O)c1ccc(C)c([N+](=O)[O-])c1	35.2	-22.5	32.9	11.2	50.2*	-4.4	62.0*
CCOc1ccc(NC(=O)C2CCC(CNc3c(N4CCCCC4)c(=O)c3=O)CC2)cc1 (configuration not stated)	-0.9	-2.3	6.0	-3.5	47.4*	-4.0	19.1
CC(=O)C1=C(c2ccccc2)N(C(C)=O)n2c(C)nnc2S1	99.6*	-17.6	31.0	34.7	105.1*	11.5	152.1*
O=C(C[C@H]1C(=O)N(CCc2ccccc2)C[C@@H]1c1ccccc1)Nc1ccccc1	/	/	7.9	-5.7	/	/	/
CCCN(C)C1CN(Cc2cn(Cc3cc(C)cc(C)c3)nn2)S(=O)(=O)C1 (configuration not stated)	/	/	-7.1	1.8	/	/	/
CCC(c1ccc(O)c(O)c1)C(CC)c1ccc(O)c(O)c1 (configuration not stated)	21.8	/	8.7	5.6	/	4.9	/
O=C(NNC(=S)Nc1ccc(Cl)cc1Cl)c1ccc(N2CCOCC2)c([N+](=O)[O-])c1	26.8	-5.1	25.3	8.9	40.4*	-1.3	62.4*
CC(=O)Nc1ccc(S(=O)(=O)N2CCN(c3cc4c(cc3[N+](=O)[O-])n(C)c(=O)n4C)CC2)cc1	14.7	-0.7	-0.9	-2.3	37.9	4.7	/
O=C(COC(=O)c1cnccn1)c1ccc(Cl)c([N+](=O)[O-])c1	87.0*	-14.3	54.2*	11.3	90.6*	2.7	140.3*
COc1ccccc1CNc1nc(Nc2cccc(-c3cnco3)c2)c2sccc2n1	/	/	2.2	-29.2	/	/	/
O=[N+]([O-])c1ccc(N/N=C/c2c[nH]c3ccccc23)c(S(=O)(=O)Nc2ccc(Cl)cc2)c1	45.8	-8.1	35.4	26.5	44.1*	-193.9	91.4*
NC(=O)CC(NC(=O)c1ccccc1)c1ccc(NCCN2CCOCC2)c([N+](=O)[O-])c1 (configuration not stated)	9.5	-2.5	-5.0	-5.1	17.7	6.1	/
COc1ccccc1NS(=O)(=O)c1cc([N+](=O)[O-])ccc1N/N=C/c1c(C)[nH]c2ccccc12	58.5*	-13.2	46.4*	39.1*	58.3*	-543.6	84.0*
COc1cc(/C=C2/CCc3ccccc3C2=O)cc(OC)c1OC	8.9	1.7	-21.2	1.8	-6.6	10.0	/
COc1ccc(N=C2C(=O)N3c4c(cccc42)C(C)=CC3(C)C)cc1	50.3*	-3.1	30.4	-2.2	45.7*	12.0	88.9*
